# pEC50: −log10 of the molar value. The source made the active and inactive calls. The calls are words filed in the database; no cut-off is given here.
# Key:
# Format in all cases: functional, cell-based
# P2Y purinoceptor 2 [1] = target: P2Y purinoceptor 2 (Homo sapiens, UniProt P41231, C278S); test: Agonist activity at N-terminal HA epitope-tagged human P2Y2 receptor C278S mutant expressed in human 1321N1 cells assessed as increase in intracellular calcium level
# In short: (§1)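 1321N1 astrocytoma cells stably expressing mutant receptor (retroviral transfection, G418 selection), loaded with Oregon Green BAPTA-1/AM in Krebs-HEPES pH 7.4 for 1 h at room temperature. Plated at 150000 cells/well and held 20 min at 28 °C in the dark. Efficacy relative to 100 µM carbachol.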
# [2] = tested on: P2Y purinoceptor 2 (Homo sapiens), P41231 [S296A]; test: Agonist activity at N-terminal HA epitope-tagged human P2Y2 receptor S296A mutant expressed in human 1321N1 cells assessed as increase in intracellular calcium level relative to carbachol
# In short: (§2)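 Retrovirally transduced stable 1321N1 astrocytoma lines (wild-type lines of differing expression, or mutants) in suspension, loaded with Oregon Green BAPTA-1/AM for 1 h at room temperature. Cells were plated at 150000 per well in Krebs-HEPES pH 7.4 and held 20 min at 28 °C in the dark. Agonist was then injected, with fluorescence read at ex 485/em 520 nm for 60 × 0.4 s.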
# P2Y purinoceptor 2 [3] = target: P2Y purinoceptor 2 (Homo sapiens, UniProt P41231, S296A); test: Agonist activity at N-terminal HA epitope-tagged human P2Y2 receptor S296A mutant expressed in human 1321N1 cells assessed as increase in intracellular calcium level
# In short: (§3)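 Retrovirally transduced stable 1321N1 astrocytoma lines (wild-type lines of differing expression, or mutants) in suspension, loaded with Oregon Green BAPTA-1/AM for 1 h at room temperature. Cells were plated at 150000 per well in Krebs-HEPES pH 7.4 and held 20 min at 28 °C in the dark.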
# P2Y purinoceptor 2 [4] = target: T1, P2Y purinoceptor 2 (Homo sapiens, UniProt P41231); test: Agonist activity at N-terminal HA epitope-tagged wild type 3 human P2Y2 receptor expressed in human 1321N1 cells assessed as increase in intracellular calcium level relative to carbachol; in short: as §2
# 1321-N1 = test: Effect on intracellular calcium level in non transfected human 1321N1 cells
# P2Y purinoceptor 2 [5] = target: T1, P2Y purinoceptor 2; test: Agonist activity at N-terminal HA epitope-tagged wild type human P2Y2 receptor expressed in human 1321N1 cells assessed as increase in intracellular calcium level; in short: as §2
# P2Y purinoceptor 2 [6] = target: T1, P2Y purinoceptor 2; test: Agonist activity at N-terminal HA epitope-tagged wild type 1 human P2Y2 receptor expressed in human 1321N1 cells assessed as increase in intracellular calcium level; in short: as §2
# P2Y purinoceptor 2 [7] = target: T1, P2Y purinoceptor 2; test: Agonist activity at N-terminal HA epitope-tagged wild type 3 human P2Y2 receptor expressed in human 1321N1 cells assessed as increase in intracellular calcium level; in short: as §3
# P2Y purinoceptor 2 [8] = target: T1, P2Y purinoceptor 2; test: Agonist activity at N-terminal HA epitope-tagged wild type 4 human P2Y2 receptor expressed in human 1321N1 cells assessed as increase in intracellular calcium level; in short: as §3
# P2Y purinoceptor 2 [9] = target: P2Y purinoceptor 2 (Homo sapiens, UniProt P41231, Y114A); test: Agonist activity at N-terminal HA epitope-tagged human P2Y2 receptor Y114A mutant expressed in human 1321N1 cells assessed as increase in intracellular calcium level; in short: as §1
# P2Y purinoceptor 2 [10] = target: T1, P2Y purinoceptor 2; test: Agonist activity at N-terminal HA epitope-tagged wild type 4 human P2Y2 receptor expressed in human 1321N1 cells assessed as increase in intracellular calcium level relative to carbachol; in short: as §2
# [11] = tested on: P2Y purinoceptor 2 (Homo sapiens), P41231 [Y114A]; test: Agonist activity at N-terminal HA epitope-tagged human P2Y2 receptor Y114A mutant expressed in human 1321N1 cells assessed as increase in intracellular calcium level relative to carbachol; in short: as §2
# P2Y purinoceptor 2 [12] = target: P2Y purinoceptor 2 (Homo sapiens, UniProt P41231, R177A/R180A); test: Agonist activity at N-terminal HA epitope-tagged human P2Y2 receptor R177A_R180A double mutant expressed in human 1321N1 cells assessed as increase in intracellular calcium level; in short: as §1
# [13] = tested on: P2Y purinoceptor 2 (Homo sapiens), P41231 [R177A,R180A]; test: Agonist activity at N-terminal HA epitope-tagged human P2Y2 receptor R177A_R180A double mutant expressed in human 1321N1 cells assessed as increase in intracellular calcium level relative to carbachol; in short: as §2
# P2Y purinoceptor 2 [14] = target: P2Y purinoceptor 2 (Homo sapiens, UniProt P41231, R177A); test: Agonist activity at N-terminal HA epitope-tagged human P2Y2 receptor R177A mutant expressed in human 1321N1 cells assessed as increase in intracellular calcium level; in short: as §1
# [15] = tested on: P2Y purinoceptor 2 (Homo sapiens), P41231 [R177A]; test: Agonist activity at N-terminal HA epitope-tagged human P2Y2 receptor R177A mutant expressed in human 1321N1 cells assessed as increase in intracellular calcium level relative to carbachol; in short: as §2
# P2Y purinoceptor 2 [16] = target: P2Y purinoceptor 2 (Homo sapiens, UniProt P41231, R180A); test: Agonist activity at N-terminal HA epitope-tagged human P2Y2 receptor R180A mutant expressed in human 1321N1 cells assessed as increase in intracellular calcium level; in short: as §1
# [17] = tested on: P2Y purinoceptor 2 (Homo sapiens), P41231 [R180A]; test: Agonist activity at N-terminal HA epitope-tagged human P2Y2 receptor R180A mutant expressed in human 1321N1 cells assessed as increase in intracellular calcium level relative to carbachol; in short: as §2
# P2Y purinoceptor 2 [18] = target: P2Y purinoceptor 2 (Homo sapiens, UniProt P41231, R272A); test: Agonist activity at N-terminal HA epitope-tagged human P2Y2 receptor R272A mutant expressed in human 1321N1 cells assessed as increase in intracellular calcium level; in short: as §1
# [19] = tested on: P2Y purinoceptor 2 (Homo sapiens), P41231 [R272A]; test: Agonist activity at N-terminal HA epitope-tagged human P2Y2 receptor R272A mutant expressed in human 1321N1 cells assessed as increase in intracellular calcium level relative to carbachol; in short: as §2
# P2Y purinoceptor 2 [20] = target: P2Y purinoceptor 2 (Homo sapiens, UniProt P41231, Y118A); test: Agonist activity at N-terminal HA epitope-tagged human P2Y2 receptor Y118A mutant expressed in human 1321N1 cells assessed as increase in intracellular calcium level; in short: as §1
# P2Y purinoceptor 2 [21] = target: P2Y purinoceptor 2 (Homo sapiens, UniProt P41231, R194H); test: Agonist activity at N-terminal HA epitope-tagged human P2Y2 receptor R194H mutant expressed in human 1321N1 cells assessed as increase in intracellular calcium level; in short: as §1
# [22] = tested on: P2Y purinoceptor 2 (Homo sapiens), P41231 [R194H]; test: Agonist activity at N-terminal HA epitope-tagged human P2Y2 receptor R194H mutant expressed in human 1321N1 cells assessed as increase in intracellular calcium level relative to carbachol; in short: as §2
# P2Y purinoceptor 2 [23] = target: P2Y purinoceptor 2 (Homo sapiens, UniProt P41231, Y198A); test: Agonist activity at N-terminal HA epitope-tagged human P2Y2 receptor Y198A mutant expressed in human 1321N1 cells assessed as increase in intracellular calcium level; in short: as §1
# [24] = tested on: P2Y purinoceptor 2 (Homo sapiens), P41231 [Y198A]; test: Agonist activity at N-terminal HA epitope-tagged human P2Y2 receptor Y198A mutant expressed in human 1321N1 cells assessed as increase in intracellular calcium level relative to carbachol; in short: as §2
# [25] = tested on: P2Y purinoceptor 2 (Homo sapiens), P41231 [C278S]; test: Agonist activity at N-terminal HA epitope-tagged human P2Y2 receptor C278S mutant expressed in human 1321N1 cells assessed as increase in intracellular calcium level relative to carbachol; in short: as §2
# [26] = tested on: P2Y purinoceptor 2 (Homo sapiens), P41231 [Y118A]; test: Agonist activity at N-terminal HA epitope-tagged human P2Y2 receptor Y118A mutant expressed in human 1321N1 cells assessed as increase in intracellular calcium level relative to carbachol; in short: as §2
# Chain of P2Y purinoceptor 2 (Homo sapiens), P41231 [Y118A] (P41231 whole entry Y118A): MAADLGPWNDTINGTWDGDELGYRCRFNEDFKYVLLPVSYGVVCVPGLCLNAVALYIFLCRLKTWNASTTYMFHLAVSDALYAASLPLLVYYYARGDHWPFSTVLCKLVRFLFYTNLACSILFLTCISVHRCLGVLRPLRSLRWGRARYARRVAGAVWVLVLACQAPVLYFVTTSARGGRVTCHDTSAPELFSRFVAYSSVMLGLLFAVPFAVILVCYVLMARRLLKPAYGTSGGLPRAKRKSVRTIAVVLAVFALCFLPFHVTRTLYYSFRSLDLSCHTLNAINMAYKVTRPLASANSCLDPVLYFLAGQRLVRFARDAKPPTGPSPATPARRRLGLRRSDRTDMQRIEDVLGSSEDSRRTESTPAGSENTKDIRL
# T1 sequence (P41231 whole entry): as the sequence (P41231 whole entry Y118A) above, with A118Y counted along it
# Chain of P2Y purinoceptor 2 (Homo sapiens, UniProt P41231, R272A) (P41231 whole entry R272A): as the sequence (P41231 whole entry Y118A) above, with A118Y, R272A counted along it
# Chain of P2Y purinoceptor 2 (Homo sapiens), P41231 [R272A] (P41231 whole entry R272A): as the sequence (P41231 whole entry Y118A) above, with A118Y, R272A counted along it
# Chain of P2Y purinoceptor 2 (Homo sapiens, UniProt P41231, Y114A) (P41231 whole entry Y114A): as the sequence (P41231 whole entry Y118A) above, with Y114A, A118Y counted along it
# Chain of P2Y purinoceptor 2 (Homo sapiens), P41231 [Y114A] (P41231 whole entry Y114A): as the sequence (P41231 whole entry Y118A) above, with Y114A, A118Y counted along it
# Chain of P2Y purinoceptor 2 (Homo sapiens, UniProt P41231, R180A) (P41231 whole entry R180A): as the sequence (P41231 whole entry Y118A) above, with A118Y, R180A counted along it
# Chain of P2Y purinoceptor 2 (Homo sapiens), P41231 [R180A] (P41231 whole entry R180A): as the sequence (P41231 whole entry Y118A) above, with A118Y, R180A counted along it
# Chain of P2Y purinoceptor 2 (Homo sapiens), P41231 [S296A] (P41231 whole entry S296A): as the sequence (P41231 whole entry Y118A) above, with A118Y, S296A counted along it
# Chain of P2Y purinoceptor 2 (Homo sapiens, UniProt P41231, S296A) (P41231 whole entry S296A): as the sequence (P41231 whole entry Y118A) above, with A118Y, S296A counted along it
# Chain of P2Y purinoceptor 2 (Homo sapiens, UniProt P41231, R194H) (P41231 whole entry R194H): as the sequence (P41231 whole entry Y118A) above, with A118Y, R194H counted along it
# Chain of P2Y purinoceptor 2 (Homo sapiens), P41231 [R194H] (P41231 whole entry R194H): as the sequence (P41231 whole entry Y118A) above, with A118Y, R194H counted along it
# Chain of P2Y purinoceptor 2 (Homo sapiens, UniProt P41231, R177A) (P41231 whole entry R177A): as the sequence (P41231 whole entry Y118A) above, with A118Y, R177A counted along it
# Chain of P2Y purinoceptor 2 (Homo sapiens), P41231 [R177A] (P41231 whole entry R177A): as the sequence (P41231 whole entry Y118A) above, with A118Y, R177A counted along it
# Chain of P2Y purinoceptor 2 (Homo sapiens, UniProt P41231, Y118A) (P41231 whole entry Y118A): as the sequence (P41231 whole entry Y118A) above
# Chain of P2Y purinoceptor 2 (Homo sapiens), P41231 [R177A,R180A] (P41231 whole entry R177A/R180A): as the sequence (P41231 whole entry Y118A) above, with A118Y, R177A, R180A counted along it
# Chain of P2Y purinoceptor 2 (Homo sapiens, UniProt P41231, R177A/R180A) (P41231 whole entry R177A/R180A): as the sequence (P41231 whole entry Y118A) above, with A118Y, R177A, R180A counted along it
# Chain of P2Y purinoceptor 2 (Homo sapiens, UniProt P41231, C278S) (P41231 whole entry C278S): as the sequence (P41231 whole entry Y118A) above, with A118Y, C278S counted along it
# Chain of P2Y purinoceptor 2 (Homo sapiens), P41231 [C278S] (P41231 whole entry C278S): as the sequence (P41231 whole entry Y118A) above, with A118Y, C278S counted along it
# Chain of P2Y purinoceptor 2 (Homo sapiens), P41231 [Y198A] (P41231 whole entry Y198A): as the sequence (P41231 whole entry Y118A) above, with A118Y, Y198A counted along it
# Chain of P2Y purinoceptor 2 (Homo sapiens, UniProt P41231, Y198A) (P41231 whole entry Y198A): as the sequence (P41231 whole entry Y118A) above, with A118Y, Y198A counted along it
smiles,measurement,setting,value
O=c1ccn([C@@H]2O[C@H](COP(=O)(O)OP(=O)(O)OP(=O)(O)O)[C@@H](O)[C@H]2O)c(=O)[nH]1 [URIDINE TRIPHOSPHATE],pEC50,P2Y purinoceptor 2 [1],5.68
same,Efficacy,[2],3%
same,pEC50,P2Y purinoceptor 2 [3],< 3.52
same,Efficacy,P2Y purinoceptor 2 [4],100%
same,Activity,1321-N1,inactive
same,Activity,P2Y purinoceptor 2 [5],Dose-dependent effect
same,pEC50,P2Y purinoceptor 2 [6],6.11
same,pEC50,P2Y purinoceptor 2 [7],7.09
same,pEC50,P2Y purinoceptor 2 [8],7.23
same,pEC50,P2Y purinoceptor 2 [9],7.43
same,Efficacy,P2Y purinoceptor 2 [10],138%
same,Efficacy,[11],107%
same,pEC50,P2Y purinoceptor 2 [12],6.91
same,Efficacy,[13],109%
same,pEC50,P2Y purinoceptor 2 [14],7.30
same,Efficacy,[15],133%
same,pEC50,P2Y purinoceptor 2 [16],6.86
same,Efficacy,[17],130%
same,pEC50,P2Y purinoceptor 2 [18],4.69
same,Efficacy,[19],99%
same,pEC50,P2Y purinoceptor 2 [20],6.80
same,pEC50,P2Y purinoceptor 2 [21],6.92
same,Efficacy,[22],127%
same,pEC50,P2Y purinoceptor 2 [23],6.97
same,Efficacy,[24],128%
same,Efficacy,[25],86%
same,Efficacy,[26],43%
